In one data set the test system is HUVEC cells. The experiment in a line: Cell cycle assay by flow cytometry. The settings on record: 50 nM (calculated by free DM1), 12 h. It counts as cell-based, human.
Data set [1] in a line: In vivo safety examination. Details: species or system C57BL/6 mice. Put shortly:
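This used the B16 s.c. model in C57BL/6 mice with tail-vein dosing in saline. Body weight was recorded every other day. On day 25 after implantation, 500 μL of blood was taken without heparin and centrifuged (4000 rpm, 5 min); ALT and AST were measured in serum. 20 μL of peripheral blood went for WBC, RBC and platelet counts by autoanalyzer. Heart, liver, spleen, kidney and lung were formalin-fixed, paraffin-embedded, cut at 5 μm and H&E-stained for light microscopy.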

The subject of a further data set is MCF-7 cells. The experiment in a line: Cell cycle assay by flow cytometry. It counts as cell-based, human. The settings on record: 50 nM (calculated by free DM1), 12 h.
The next data set concerns B16 cells. The experiment in a line: Cell cycle assay by flow cytometry. It counts as cell-based, mouse. The following applies: 50 nM (calculated by free DM1), 12 h.

Consider `COc1cc2cc(c1Cl)N(C)C(=O)C[C@H](OC(=O)[C@H](C)N(C)C(=O)CCS)[C@]1(C)O[C@H]1[C@H](C)[C@@H]1C[C@@](O)(NC(=O)O1)[C@H](OC)/C=C/C=C(\C)C2` [DM1, Maytansinoid DM1], for which the “percentage of cells in G2/M phase” value was 42.23% in the data set with HUVEC cells, 57.18% in the data set with MCF-7 cells and 58.26% with B16 cells. Moreover, the “body weight change versus saline” value in data set [1] (B16 tumor-bearing C57BL/6 mice, 400 μg/kg DM1 i.v. every other day x5, n=6) is reported as “significant body weight loss”. The “H&E histology of major organs (heart, liver, spleen, lung, kidney)” value in data set [1] (end of test, 200×) is “severer organic damages”. For the same compound, in data set [1] (peripheral blood at the end of test, n=6, compared with the normal value), the “count of white blood cells (WBC)” value is recorded as “decreased the count”. Also, the “liver function, circulating ALT and AST” value in data set [1] (serum on day 25, n=6) is reported as “obvious hepatic cytolysis”.
